From ChEMBL document CHEMBL1153567, “Synthesis of novel pyrazole derivatives and evaluation of their antidepressant and anticonvulsant activities” (2009)
Active and inactive are the calls of the source. The rule behind the calls is not given here.

Legend:
[1] = test system: Mus musculus; assay: Anticonvulsant activity in Swiss-Webster mouse assessed as protection against PTZ-induced clonic seizures at 20 mg/kg, ip administered 1 hr before PTZ; format: functional; settings: route intraperitoneal
Summary of the method: (§1)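 Mice (n = 6/group), kept at 22 ± 3 °C, 60 ± 5% humidity, 12 h light/dark cycle, acclimated ≥2 days, free food and water. Agents given ip in 0.5% w/v CMC in water at 0.5 mL/100 g. After 1 h, PTZ 100 mg kg⁻¹ ip (0.5% solution). Observed 30 min; no clonic spasm episode lasting ≥5 s counted as protection. % protection = (control − treated convulsions)/control × 100.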

[2] = test system: Mus musculus; assay: Antidepressant activity in Swiss-Webster mouse assessed as reduction in duration of immobility time at 10 mg/kg, ip by tail suspension behavioral despair test; format: functional; design: scale not given: the % may be the effect or the level left; settings: route intraperitoneal
Summary of the method: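 Tail suspension test in mice (n = 6/group; 22 ± 3 °C, 60 ± 5% humidity, 12 h light cycle, acclimated ≥2 days). Doses given ip in 0.5% w/v CMC at 0.5 mL/100 g; controls received CMC, imipramine 10 mg kg⁻¹ ip as reference. After 1 h, mice hung by tape 1 cm from the tail tip, 80 cm above the floor. Passive, motionless immobility timed over 6 min; mean ± S.E.M. and % change from control.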

[3] = test system: Mus musculus; assay: Antidepressant activity in Swiss-Webster mouse assessed as reduction in duration of immobility time at 10 mg/kg, ip by tail suspension behavioral despair test relative to imipramine; format: functional; design: scale not given: the % may be the effect or the level left; settings: route intraperitoneal
[4] = test system: Mus musculus; assay: Anticonvulsant activity in Swiss-Webster mouse assessed as protection against PTZ-induced clonic seizures at 30 mg/kg, ip administered 1 hr before PTZ; format: functional, organism-based; design: dose 30 mg/kg; summary of the method: as §1
[5] = test system: Mus musculus; assay: Anticonvulsant activity in Swiss-Webster mouse assessed as protection against PTZ-induced clonic seizures at 20 mg/kg, ip administered 1 hr before PTZ

Structure (SMILES) | Activity [1] | Activity [2] | Activity [3] | Activity [4] | Activity [5]
N#CC1=C(N)N(C(=O)c2cccs2)NC1(C#N)C#N | 56.8% | 10.6% | – | – | –
O=C(NNC(=O)c1ccccn1)c1ccccn1 | – | 32.39% | 80.2% | – | –
O=C(NNC(=O)c1ccccc1)c1ccccc1 | 65.1% | 71.96% | – | – | –
N#CC1=C(N)N(C(=O)c2ccccc2)NC1(C#N)C#N | – | 9.37% | – | – | –
N#CC1=C(N)N(C(=O)c2cc3ccccc3[nH]2)NC1(C#N)C#N | – | 17.67% | – | – | –
CCOC(=O)c1[nH]n(C(=O)c2cccs2)c(=O)c1C#N | 78.7% | 18.33% | 66.4% | Active | –
CN(C)CCCN1c2ccccc2CCc2ccccc21 [IMIPRAMINE] | – | 45.75% | – | – | –
O=C1NC(=O)C(c2ccccc2)(c2ccccc2)N1 | – | – | – | – | Active
N#CC1=C(N)N(C(=O)c2ccccn2)NC1(C#N)C#N | – | 38.76% | 88.6% | – | –
CCOC(=O)c1[nH]n(C(=O)c2ccccn2)c(=O)c1C#N | 53.7% | 36.99% | 86.1% | – | –
O=C(NNC(=O)c1cc2ccccc2[nH]1)c1cc2ccccc2[nH]1 | – | 17.8% | – | – | –
CCOC(=O)c1[nH]n(C(=O)c2ccccc2)c(=O)c1C#N | 74.5% | 24.41% | 71.8% | Active | –
O=C(NNC(=O)c1cccs1)c1cccs1 | – | 72.22% | – | – | –
CCOC(=O)c1[nH]n(C(=O)c2cc3ccccc3[nH]2)c(=O)c1C#N | 74% | 30.54% | 78.1% | Active | –
